Key:
[1] = biological target: T1, Metabotropic glutamate receptor 4 (Homo sapiens, UniProt Q14833); test: Agonist activity against Metabotropic glutamate receptor 4 expressed in HEK 293 cells was evaluated by measuring total inositol phosphate accumulation; type: functional, cell-based, HEK293
[2] = biological target: Metabotropic glutamate receptor 1 (Homo sapiens, UniProt Q13255); test: Agonist activity against Metabotropic glutamate receptor 1 expressed in HEK 293 cells was evaluated by measuring total inositol phosphate accumulation; No effect at 1 mM; type: functional, cell-based; conditions: hek293
[3] = biological target: T2, Metabotropic glutamate receptor 2 (Homo sapiens, UniProt Q14416); test: Agonist activity against Metabotropic glutamate receptor 2 expressed in HEK 293 cells was evaluated by measuring total inositol phosphate accumulation; No effect at 1 mM; type: functional, cell-based; conditions: hek293
Target sequence in this assay (Q14416 whole entry): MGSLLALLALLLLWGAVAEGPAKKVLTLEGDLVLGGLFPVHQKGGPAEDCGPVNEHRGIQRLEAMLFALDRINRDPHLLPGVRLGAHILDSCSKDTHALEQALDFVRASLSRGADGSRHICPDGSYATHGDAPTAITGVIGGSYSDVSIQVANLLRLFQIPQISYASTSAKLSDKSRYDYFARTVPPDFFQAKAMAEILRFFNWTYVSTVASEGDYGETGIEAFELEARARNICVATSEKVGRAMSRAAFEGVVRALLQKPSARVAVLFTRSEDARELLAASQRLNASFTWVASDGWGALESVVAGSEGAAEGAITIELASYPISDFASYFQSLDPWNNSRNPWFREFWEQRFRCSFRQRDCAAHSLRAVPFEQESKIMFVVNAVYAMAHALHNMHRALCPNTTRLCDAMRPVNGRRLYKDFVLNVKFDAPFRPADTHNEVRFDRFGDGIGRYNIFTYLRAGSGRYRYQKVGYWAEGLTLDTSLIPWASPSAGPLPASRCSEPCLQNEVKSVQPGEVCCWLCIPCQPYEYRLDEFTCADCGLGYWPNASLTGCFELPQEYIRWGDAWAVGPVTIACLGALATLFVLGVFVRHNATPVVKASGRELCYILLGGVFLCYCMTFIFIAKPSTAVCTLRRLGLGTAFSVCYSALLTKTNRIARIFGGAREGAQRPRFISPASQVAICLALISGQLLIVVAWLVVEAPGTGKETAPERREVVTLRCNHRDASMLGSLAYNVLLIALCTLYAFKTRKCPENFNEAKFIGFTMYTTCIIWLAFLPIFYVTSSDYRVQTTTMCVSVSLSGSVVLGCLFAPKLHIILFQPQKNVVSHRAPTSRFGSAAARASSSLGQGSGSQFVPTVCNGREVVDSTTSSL

[4] = biological target: T1, Metabotropic glutamate receptor 4; test: Agonist activity against Metabotropic glutamate receptor 4 expressed in HEK 293 cells was evaluated by measuring total inositol phosphate accumulation; No effect at 1 mM; type: functional, cell-based; conditions: hek293
[5] = biological target: T2, Metabotropic glutamate receptor 2; test: Agonist activity against Metabotropic glutamate receptor 2 expressed in HEK 293 cells was evaluated by measuring total inositol phosphate accumulation; type: functional, cell-based, HEK293
Summary of the method: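 HEK 293 cells in DMEM with 10% fetal calf serum, electroporated with receptor plasmid (mGluR1a 0.3 μg, or mGluR2 2 μg co-expressed with Gqi9). Cells labeled overnight with [3H]myo-inositol, then stimulated 30 min with agonist in 10 mM LiCl. IP produced expressed over membrane radioactivity. Basal taken with glutamate pyruvate transaminase (1 unit/mL) plus 2 mM pyruvate. EC50 from logistic fit; triplicates.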
Target sequence in this assay (Q14416 whole entry): as above

[6] = biological target: T2, Metabotropic glutamate receptor 2; test: Antagonist activity against Metabotropic glutamate receptor 2 expressed in HEK 293 cells was evaluated by measuring total inositol phosphate accumulation; No effect at 1 mM; type: functional, cell-based; conditions: HEK293
Target sequence in this assay (Q14416 19-872 limits assumed): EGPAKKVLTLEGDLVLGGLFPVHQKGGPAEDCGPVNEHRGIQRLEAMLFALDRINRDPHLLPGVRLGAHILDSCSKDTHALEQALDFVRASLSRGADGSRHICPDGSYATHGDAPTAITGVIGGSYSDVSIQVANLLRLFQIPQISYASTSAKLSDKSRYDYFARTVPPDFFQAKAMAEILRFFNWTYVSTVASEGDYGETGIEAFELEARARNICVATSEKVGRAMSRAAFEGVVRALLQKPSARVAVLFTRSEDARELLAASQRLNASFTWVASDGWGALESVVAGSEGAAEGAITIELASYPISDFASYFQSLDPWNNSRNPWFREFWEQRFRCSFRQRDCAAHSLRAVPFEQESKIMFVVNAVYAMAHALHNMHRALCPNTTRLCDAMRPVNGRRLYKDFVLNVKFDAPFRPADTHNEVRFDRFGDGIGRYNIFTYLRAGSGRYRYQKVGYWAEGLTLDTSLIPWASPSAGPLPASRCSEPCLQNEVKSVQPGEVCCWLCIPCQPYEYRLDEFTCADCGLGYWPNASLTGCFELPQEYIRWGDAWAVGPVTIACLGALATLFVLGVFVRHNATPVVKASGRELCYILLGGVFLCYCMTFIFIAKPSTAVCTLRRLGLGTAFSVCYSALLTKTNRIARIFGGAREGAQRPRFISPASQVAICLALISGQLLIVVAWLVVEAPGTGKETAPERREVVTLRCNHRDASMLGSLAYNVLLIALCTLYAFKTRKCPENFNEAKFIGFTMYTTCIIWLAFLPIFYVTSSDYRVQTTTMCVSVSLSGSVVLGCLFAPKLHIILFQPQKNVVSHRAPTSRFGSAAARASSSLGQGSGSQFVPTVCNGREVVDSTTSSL

Metabotropic glutamate receptor 1, sequence (Q13255 whole entry): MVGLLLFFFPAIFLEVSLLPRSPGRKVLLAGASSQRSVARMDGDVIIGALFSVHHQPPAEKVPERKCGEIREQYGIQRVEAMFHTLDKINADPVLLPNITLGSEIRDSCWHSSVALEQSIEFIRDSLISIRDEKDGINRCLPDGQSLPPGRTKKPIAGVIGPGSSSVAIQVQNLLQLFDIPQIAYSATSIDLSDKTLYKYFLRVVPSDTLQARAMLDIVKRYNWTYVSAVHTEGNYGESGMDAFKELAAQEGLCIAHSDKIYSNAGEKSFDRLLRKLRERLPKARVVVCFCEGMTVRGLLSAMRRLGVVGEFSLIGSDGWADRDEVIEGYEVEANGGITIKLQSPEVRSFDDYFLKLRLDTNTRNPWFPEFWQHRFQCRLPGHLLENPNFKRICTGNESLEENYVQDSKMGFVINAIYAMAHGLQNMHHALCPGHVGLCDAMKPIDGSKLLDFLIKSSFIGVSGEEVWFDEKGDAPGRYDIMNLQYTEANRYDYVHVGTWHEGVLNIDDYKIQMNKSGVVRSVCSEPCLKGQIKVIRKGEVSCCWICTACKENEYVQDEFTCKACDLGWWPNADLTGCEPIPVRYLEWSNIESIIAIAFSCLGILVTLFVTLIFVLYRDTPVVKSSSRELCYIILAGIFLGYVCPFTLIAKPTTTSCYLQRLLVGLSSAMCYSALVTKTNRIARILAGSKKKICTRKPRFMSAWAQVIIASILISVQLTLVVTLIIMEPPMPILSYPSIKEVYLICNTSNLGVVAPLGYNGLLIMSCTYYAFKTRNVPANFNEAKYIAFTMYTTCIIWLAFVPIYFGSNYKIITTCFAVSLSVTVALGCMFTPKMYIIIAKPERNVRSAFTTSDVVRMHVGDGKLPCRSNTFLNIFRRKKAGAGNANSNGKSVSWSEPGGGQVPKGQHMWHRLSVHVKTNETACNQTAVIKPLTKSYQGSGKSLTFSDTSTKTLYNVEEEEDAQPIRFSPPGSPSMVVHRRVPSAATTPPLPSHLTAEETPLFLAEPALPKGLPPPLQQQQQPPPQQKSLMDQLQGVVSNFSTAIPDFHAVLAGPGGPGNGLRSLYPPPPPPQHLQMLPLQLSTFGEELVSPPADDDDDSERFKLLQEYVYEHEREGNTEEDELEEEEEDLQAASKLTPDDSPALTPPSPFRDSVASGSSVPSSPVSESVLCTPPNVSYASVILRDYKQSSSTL
T1 sequence (Q14833 whole entry): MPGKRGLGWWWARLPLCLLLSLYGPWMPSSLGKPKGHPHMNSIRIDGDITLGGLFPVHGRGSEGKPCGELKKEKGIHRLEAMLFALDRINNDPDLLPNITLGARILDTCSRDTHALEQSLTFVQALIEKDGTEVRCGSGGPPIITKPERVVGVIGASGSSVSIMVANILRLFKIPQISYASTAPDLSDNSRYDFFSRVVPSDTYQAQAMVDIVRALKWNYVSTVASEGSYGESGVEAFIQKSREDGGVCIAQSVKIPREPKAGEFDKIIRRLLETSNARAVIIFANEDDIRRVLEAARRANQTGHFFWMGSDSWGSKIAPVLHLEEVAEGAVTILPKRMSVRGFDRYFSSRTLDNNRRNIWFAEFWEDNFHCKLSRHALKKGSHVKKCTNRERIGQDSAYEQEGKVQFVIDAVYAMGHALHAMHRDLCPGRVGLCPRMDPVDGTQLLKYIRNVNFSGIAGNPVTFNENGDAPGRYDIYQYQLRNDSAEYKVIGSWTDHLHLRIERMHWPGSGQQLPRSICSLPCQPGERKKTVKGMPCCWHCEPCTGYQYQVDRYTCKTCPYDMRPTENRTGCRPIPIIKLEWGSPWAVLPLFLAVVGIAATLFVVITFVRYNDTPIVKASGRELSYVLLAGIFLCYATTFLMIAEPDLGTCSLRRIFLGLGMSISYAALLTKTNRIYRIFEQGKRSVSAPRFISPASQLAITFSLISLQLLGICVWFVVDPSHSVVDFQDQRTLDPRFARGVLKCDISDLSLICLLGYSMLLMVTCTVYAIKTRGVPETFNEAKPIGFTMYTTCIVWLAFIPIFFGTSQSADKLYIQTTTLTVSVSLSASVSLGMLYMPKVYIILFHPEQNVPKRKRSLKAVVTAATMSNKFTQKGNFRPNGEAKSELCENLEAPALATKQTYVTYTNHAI

| SMILES | EC50 [1] [µM] | EC50 [2] | EC50 [3] | EC50 [4] | EC50 [5] [µM] | Kb [6] |
| --- | --- | --- | --- | --- | --- | --- |
| NC1(C(=O)O)CC(C(=O)O)C(C(=O)O)C1 (racemic) | 40 | No effect | No effect |  |  |  |
| N[C@]1(C(=O)O)C[C@H](C(=O)O)[C@H](C(=O)O)C1 |  | No effect | No effect | No effect |  |  |
| N[C@@]1(C(=O)O)CC[C@@H](C(=O)O)C1 |  |  |  |  | 18 |  |
| NC1(C(=O)O)C[C@@H](C(=O)O)[C@H](C(=O)O)C1 |  | No effect | No effect | No effect |  |  |
| N[C@@]1(C(=O)O)C[C@H](C(=O)O)[C@H](C(=O)O)C1 | 7.2 | No effect | No effect |  |  | No effect |
| NC1(C(=O)O)C[C@H](C(=O)O)[C@@H](C(=O)O)C1 | 8.8 | No effect | No effect |  |  |  |
| N[C@]1(C(=O)O)CC[C@@H](C(=O)O)C1 |  |  |  | No effect | > 1000 |  |
| N[C@]1(C(=O)O)CC[C@H](C(=O)O)C1 |  |  |  |  | 110 |  |
| N[C@@]1(C(=O)O)CC[C@H](C(=O)O)C1 |  |  |  |  | 13 |  |
